Screens as filed in PubChem.
CHRM4 agonist – agonists of human muscarinic M4 receptor (CHRM4) | P08173 | CHO-K1 hM4/Gqi5, Fluo-8 calcium fluorescence; vehicle 0%, full acetylcholine response 100% | activation, % at 3 µM | actives 0.14% (n = 360,000) | AID 624127;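 active = activation above the run mean over all test wells plus 3 SD, cut at about 32% in these data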;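 note: peak over basal fluorescence ratio per well then scaled between controls; 0% = DMSO wells and 100% = acetylcholine at EC100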
M5 ag – CHRM5 agonism in calcium assay | actives 0.19% (n = 360,000) | P08912 | CHO-K1 hM5 cells, Fluo-8 calcium fluorescence; 0% DMSO wells, 100% maximal acetylcholine response | activation, % at 3 µM;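 active = activation above the run's mean over test compounds plus 3 SD, cut at about 23% in these data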;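 note: signal is peak over basal fluorescence ratio across the kinetic read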
Target sequence (P08912 whole entry, looked up): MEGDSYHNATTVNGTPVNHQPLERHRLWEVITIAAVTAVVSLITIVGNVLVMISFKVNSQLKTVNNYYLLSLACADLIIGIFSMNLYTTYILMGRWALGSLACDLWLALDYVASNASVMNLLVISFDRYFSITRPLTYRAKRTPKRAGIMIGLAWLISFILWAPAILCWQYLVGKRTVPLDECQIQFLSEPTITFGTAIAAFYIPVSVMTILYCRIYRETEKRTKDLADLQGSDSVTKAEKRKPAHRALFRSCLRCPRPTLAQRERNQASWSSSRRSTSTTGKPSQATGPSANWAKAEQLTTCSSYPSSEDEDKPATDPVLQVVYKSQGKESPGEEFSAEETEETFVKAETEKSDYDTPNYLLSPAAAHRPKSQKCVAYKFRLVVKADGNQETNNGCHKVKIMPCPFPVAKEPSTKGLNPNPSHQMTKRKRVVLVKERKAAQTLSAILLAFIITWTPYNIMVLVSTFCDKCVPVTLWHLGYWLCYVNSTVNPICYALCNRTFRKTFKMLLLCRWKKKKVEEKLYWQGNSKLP
CHRM4 PAM – CHRM4 positive allosteric modulation; P08173; CHO-K1 hM4/Gqi5, Fluo-8 calcium fluorescence, ACh EC20; 0% = ACh EC20, 100% = maximal ACh; activation, % at 3 µM; actives 0.4% (n = 360,000); AID 624126;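 active = activation above its plate's cutoff, the mean activation of sample wells plus 3 SD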
M5 antag – blocks acetylcholine activation of human M5 receptor | AID 624040 | inhibition, % at 3 µM | CHO-hM5 cells, Fluo-8 calcium fluorescence, ACh EC80 | P08912 | actives 0.59% (n = 360,000);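 active = inhibition above a per-plate cutoff, the mean of that plate's test compounds plus 3 SD, cut at about 27% in these data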;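 note: 0% = acetylcholine EC80 with DMSO and 100% = DMSO without agonist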
CHRM4 antagonist – antagonists of human muscarinic M4 receptor (CHRM4) | AID 624125 | CHO-hM4 cells, ACh EC80, Fluo-8 calcium fluorescence | actives 0.73% (n = 360,000) | inhibition, % at 3 µM | P08173;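 active = inhibition above its plate's cutoff, the mean inhibition of sample wells plus 3 SD, cut at about 27% in these data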;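 note: 0% = acetylcholine EC80 with DMSO and 100% = DMSO without agonist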
M5 PAM – potentiates acetylcholine response at human M5 receptor; activation, % at 3 µM; CHO-K1 hM5, Fluo-8 calcium, ACh EC20 PAM; 0% = ACh EC20, 100% = ACh EC100; AID 624038; P08912; actives 0.3% (n = 360,000);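 active = activation above the run cutoff, the mean activation of all test compounds plus 3 SD, cut at about 18% in these data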
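Measured by: Fluo-8 calcium fluorescence; material: human M5 receptor in CHO-K1 cells; schedule: Post-acetylcholine fluorescence recording 140 s; benchmarks: low control EC20 acetylcholine (0%), high control EC100 acetylcholine (100%); read-out: Max/basal fluorescence ratio as % of EC20–EC100 ACh window; compound: single dose, 3 µM nominal final test concentration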
* hit, by the source's call. Shown are actives, neighbours in structure and some others; about 1.8% of the full set was active somewhere.

SMILES | CHRM4 agonist | M5 ag | CHRM4 PAM | M5 antag | CHRM4 antagonist | M5 PAM
CN(C)CCCN(C(=O)c1cc(-c2cccs2)nc2ccccc12)c1nc2c(F)cccc2s1 | 8 | -5 | -13 | 4 | 27* | 5
O=C(c1ccc2c(c1)OCCO2)N1CCCC(CNS(=O)(=O)c2cccs2)C1 (stereo not given) | 2 | 1 | 8 | 6 | -4 | -2
COc1ccc(CCNC(=O)CCNC(=O)c2ccco2)cc1OC | 1 | -3 | 4 | 19 | -2 | -5
Cc1ccc(C)c(S(=O)(=O)NCc2ccc(C(=O)N3CCN(C)CC3)cc2)c1 | 1 | 3 | 20* | -7 | -12 | 14
CC(=O)c1cccc(CN(C)CC2CCCN(CCc3ccccc3C)C2)c1 (stereo not given) | 2 | -23 | -16 | 81* | 88* | -33
O=C(NCc1ccccc1)c1ccc(CS(=O)(=O)c2ccc(Br)cc2)o1 | 8 | 3 | -4 | 6 | -8 | -7
COc1ccccc1C(O)c1ncc(-c2ccccc2C)[nH]1 (stereo not given) | 0 | -3 | -2 | -5 | 0 | 2
OC(C#CCCN1CCCCC1)(c1ccccc1)C1CCCCC1 (stereo not given) | 3 | -20 | -59 | 98* | 97* | -32
COc1ccccc1NS(=O)(=O)c1ccc2oc(SC(C)C(=O)N3CCNC3=O)nc2c1 (stereo not given) | 32* | 11 | -13 | 13 | 11 | -42
CCOc1ccc(CN2CCC(Cc3ccccc3)CC2)cc1 | 1 | -21 | -16 | 4 | 26* | -1
CCOC(=O)c1ccc(NC(=O)CSc2nnc(-c3cccs3)n2C)cc1 | 2 | 3 | 4 | -8 | -9 | 21*
CS(=O)(=O)N(CC(=O)N1CCCC1)c1cccc(Cl)c1 | 0 | -7 | 4 | 3 | 2 | 28*
CCOC(=O)C(CC(=O)Nc1nc(C(C)=O)c(C)s1)C(C)c1ccccc1 (stereo not given) | 7 | -6 | -1 | 0 | -14 | -5
COC(=O)c1ccccc1NC(=O)CSc1nc(O)c(-c2ccccc2)c(=O)[nH]1 | 0 | -2 | 3 | 4 | -5 | 3
CCNC(=S)NC1CC2CCCC(C1)N2CCc1ccccc1 (stereo not given) | 0 | -23 | -15 | 69* | 37* | -34
CC1CCN(C(C)C(=O)Nc2cc(S(=O)(=O)N3CCCCC3)ccc2Cl)CC1 (stereo not given) | -2 | 1 | 2 | 12 | 2 | -2
CCCOc1ccc(C=Nc2ccc(OC)c(S(=O)(=O)N3CCOCC3)c2)c(O)c1 | 0 | 0 | 14 | -7 | -11 | 11
FC(F)(F)c1cc(-c2ccccc2)nc(N2CCCCCC2)n1 | 1 | -1 | 14 | 0 | -2 | 0
O=C(C1=C(O)C(=O)N(CCN2CCOCC2)C1c1cccc(O)c1)c1cc2ccccc2o1 (stereo not given) | 2 | -3 | 19* | 3 | -3 | -1
CCN(CC)C(=O)N1c2ccccc2C=Cc2ccccc21 | -3 | -8 | -8 | -1 | 4 | -9
CCc1ccc2c(c1)NC(=O)C2(C)Cc1ccccc1OC (stereo not given) | 0 | -1 | 1 | 1 | -10 | -6
COc1ccc(-c2csc(NC(=S)NC(=O)c3ccc4ccccc4c3)n2)cc1OC | 1 | -1 | 6 | -28 | 0 | 18*
Cc1nn2c(nc1=O)SCC(c1ccccc1)=N2 | 1 | -1 | 3 | -19 | -17 | 28*
N#CC1=C(N)OC2=C(C(=O)CC(c3ccccc3)C2)C1c1ccc2c(c1)OCO2 (stereo not given) | 0 | -8 | -15 | 16 | 38* | -18
CN1CCN(C(=O)c2ccc3c(Cl)c4c(nc3c2)CCCC4)CC1 | 1 | -3 | 15* | 10 | 6 | 5
SMILES | CHRM4 agonist | M5 ag | CHRM4 PAM | M5 antag | CHRM4 antagonist | M5 PAM
O=C(COC(=O)c1ccc(Br)o1)Nc1ccc2c(c1)OCCO2 | 1 | 2 | 26* | -3 | -10 | -1
CCn1nc(C)c([N+](=O)[O-])c1C(=O)NNC(=O)c1ccc(Cl)cc1 | 1 | 2 | -5 | -3 | -18 | 20*
COc1ccc(-n2nc(C(=O)NCC(=O)NCCCN3CCC(C)CC3)c3ccccc3c2=O)cc1Cl | 0 | -4 | -13 | 0 | 14 | 1
COc1ccc(-c2nc3ccc(N4CCCC4)cc3c(=O)[nH]2)cc1OC | 2 | -5 | 4 | -7 | -11 | 19*
CCOC(=O)c1sc(NC(=O)CSc2n[nH]c(-c3ccccc3)n2)c(C#N)c1C | 15 | 5 | -12 | 34* | 0 | -24
O=C(c1ccc(C#CC2(O)CCCCC2)cc1)N1CCN(Cc2ccccc2)CC1 | 7 | -1 | -4 | -4 | 3 | -4
COc1ccc(NC(=O)c2nnn(CC(=O)Nc3ccc4c(c3)OCO4)c2N)cc1OC | 0 | -6 | 2 | 19 | 2 | -6
COc1ccc2c(c1)Cc1sc(NC(=O)c3ccccc3)nc1-2 | 5 | 5 | 18* | 3 | -8 | 4
Cc1cccc(C(=O)N[C@@H]2c3ccccc3C[C@@H]2O)n1 | 1 | -1 | 8 | -1 | -11 | 2
O=C1CCCc2c1nc(-c1ccc([N+](=O)[O-])cc1)n2O | 3 | 0 | 3 | 4 | 11 | 4
Cc1noc(C)c1S(=O)(=O)NC(=O)C1(C)CCN1C(=O)c1ccccc1CCc1ccccc1 (stereo not given) | 1 | 0 | -2 | -7 | 5 | 2
COC(c1ccccc1)c1nnc(CCC(=O)N2CCN(Cc3cccs3)CC2)o1 (stereo not given) | 2 | -3 | -1 | 4 | 1 | -2
c1ccc(-c2nn3nnnc3c3ccccc23)cc1 | 0 | 0 | -3 | 2 | 5 | -2
COc1cc(-n2c(=O)c3ccccc3n(Cc3cccc(F)c3)c2=O)cc(OC)c1OC | 0 | 0 | -6 | -17 | 1 | 8
Cc1ccc(S(=O)(=O)N2CCC(c3nc4c(nnn4Cc4ccccc4)c(=O)[nH]3)CC2)cc1 | -1 | -2 | -20 | 5 | 75* | -2
COc1ccc(-c2cc(C(=O)N(C)Cc3cccc(OC)c3OC)c3ccccc3n2)cc1OC | 17 | 0 | -6 | 16 | 4 | -11
O=C(Cc1ccsc1)NNC(=O)c1cccc(Cl)c1 | 1 | -5 | 14 | -8 | -15 | 3
